Measured values published in PMC10527240 (International journal of biological macromolecules, 2023).

How the values were obtained:
HRPT cells = test: Palmitate-induced lipoapoptosis by TUNEL in HRPT cells; assay type: cell-based, human; conditions: for Effect on palmitate-induced lipoapoptosis: drug 5 μM, 2 hr, then palmitate 100 μM, 16 hr
Method in brief: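 Immortalized human kidney proximal tubule cells were grown to near confluence on glass coverslips. They were preincubated with test compound (5 μM, 2 hr, 37°C), then albumin-complexed palmitate was added (100 μM, 16 hr, 37°C). Fixed cells were scored by TUNEL under fluorescence microscopy at 400X by blinded operators, ten random fields, one experiment. Mean ± SD; ANOVA.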

human FATP2 = human FATP2 (Homo sapiens, UniProt O14975); test: BODIPY-C16 FA uptake in HRPT cells stably expressing human FATP2; assay type: cell-based

IC50 (HRPT cells; read-out: IC50 for palmitate-induced apoptosis, compound 2 hr 37° C, then palmitate 100 μM, 16 hr) [nM] | IC50 (human FATP2) [µM] | Compound | Effect on palmitate-induced lipoapoptosis (HRPT cells)
600 | – | Cc1ccc2c(c1)C1(NN=C(c3ccccc3)S1)C(=O)N2 (centres unmarked) [Compound 1] | protective
– | – | O=C1Nc2ccc(Br)cc2C12NN=C(c1ccccc1)S2 (centres unmarked) [Lipofermata] | protective
– | > 500 | CCCCCc1cccc(CC(=O)O)c1 [PBI-4050] | –
– | – | Grassofermata | increased apoptosis
